# Results of several laboratories.
# Read-out: DPPH scavenging
SMILES,assay,IC50
CCCCOc1ccc(NC(=O)Cc2c[nH]c3ccccc23)cc1,,2420 nM
Clc1ccc2[nH]c(-c3cccc(OCc4ccccc4)c3)nc2c1,absorbance,1820 nM
Cc1ccc(NC(=O)Cc2c[nH]c3ccccc23)c(C)c1,,2670 nM
COc1cc(C(CC(=O)c2ccc(C)cc2)NCCc2ccc(O)c(O)c2)ccc1O (centres unmarked),,21.1 µg/mL
O=C1O[C@H]([C@@H](O)CO)C(O)=C1O,,3.6 µg/mL
COc1ccc(-c2nc3cc(Cl)ccc3[nH]2)cc1OCc1ccccc1,absorbance,2760 nM
COc1cc(C(CC(=O)c2ccc([N+](=O)[O-])cc2)NCCc2ccc(O)c(O)c2)ccc1O (centres unmarked),,14.6 µg/mL
Cc1ccc(C)c(NC(=O)Cc2c[nH]c3ccccc23)c1,,1790 nM
COc1cc(C=Cc2cc(-c3ccc(N(C)C)cc3)nc(O)n2)ccc1O,,32.5 µg/mL
CCCCCCCCOc1ccc(NC(=O)Cc2c[nH]c3ccccc23)cc1,,2450 nM
COc1cc(C(CC(=O)c2ccc(Cl)cc2)NCCc2ccc(O)c(O)c2)ccc1O (centres unmarked),,15.3 µg/mL
O=c1oc2c(O)c(O)cc3c(=O)oc4c(O)c(O)cc1c4c23,absorbance,67800 nM
COc1cc(C(CC(=O)c2ccc(Br)cc2)NCCc2ccc(O)c(O)c2)ccc1O (centres unmarked),,15.2 µg/mL
COc1ccc(-c2nc3ccccc3[nH]2)cc1OCc1ccccc1,absorbance,1480 nM
Cc1c(C)c2c(c(C)c1O)CCC(C)(C(=O)O)O2 (centres unmarked),absorbance,7.06 µg/mL
O=C(Cc1c[nH]c2ccccc12)Nc1cccc(F)c1,,1530 nM
O=c1c(O[C@@H]2O[C@H](CO)[C@@H](O)[C@H](O)[C@H]2O)c(-c2ccc(O)c(O)c2)oc2cc(O)cc(O)c12,absorbance,90500 nM
COc1ccc(-c2nc3cc(F)ccc3[nH]2)cc1OCc1ccccc1,absorbance,2580 nM
COC(=O)c1cc(O)c(O)c(O)c1,absorbance,35000 nM
O=C(Cc1c[nH]c2ccccc12)Nc1ccccc1,,2360 nM
